# Laboratory results reported in PubChem BioAssay.
# Calls of active or inactive are those of the source.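 How the source made its calls, unless noted: active means viability at or under a set limit in both replicates, limit being median viability minus 3 SD (cut at about 48% in these data, passing the limit was not always enough); inconclusive means at or under the limit in just one replicate; inactive means at or above the limit in both replicates.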
# Tests used:
# [1] = SK-BR-3 cell growth inhibitors, pilot screen, 24 h, human (AID 572;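 active means viability at or below 10% of carrier control in both of two separate runs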;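 further: compound exposure lasted between 18 and 24 h rather than exactly 24 h; 100% = carrier-treated control wells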); details: SK-BR-3 viability, CellTiter-Glo luminescence, at 10 µM, stronger effect = lower value
# [2] = HUVEC growth inhibition – cell-based, human, primary screen (AID 575;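 active means viability at or below 30% in both replicate assays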;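 further: 100% = median of untreated cell wells with 0.1% DMSO on each plate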); details: HUVEC proliferation, CellTiter-Glo luminescence, 72 h; at 10 µM; stronger effect = lower value
# Summary of the method: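 material = primary HUVEC, no more than 12 passages | input = 1250 cells per well | controls = vehicle and MePR control wells | measured by = CTG luminescence | times = 72 h compound incubation | format = collagen-coated 384-well format | read-out = % viability vs DMSO wells | doses = single 10 µM dose, 0.1% DMSO, from 5x medium stock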
# [3] = growth inhibitors of H69AR lung tumor, primary screen, human, duplicate replicates (AID 580); details: H69AR lung tumor cells viability, ATP luminescence, 72 h; at 10 µM; stronger effect = lower value;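 further: 100% = mean luminescence of untreated wells and 0% = no signal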
# [4] = reversal of MRP1-mediated doxorubicin resistance, pilot screen, H69AR cells, doxorubicin co-treatment (AID 601;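 active means viability loss from added drug above about 55%, and viability with drug at most 40%, in both replicates, limit read from the data, passing the limit was not always enough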); details: CellTiter-Glo, 72 h, at 10 µM; for differential viability (reversal): stronger effect = higher value
# [5] = 384-well plate pilot, post-Golgi transport modulator project, inhibition of yeast transport mutant growth (AID 636; in the data active means inhibition above about 31%); details: absorbance 615 nm, about 18 h, stronger effect = higher value
# [6] = growth suppression of yeast trafficking mutant, preliminary HTS, modulators of trafficking downstream of Golgi apparatus project, 1536-format plate, OD 615 nm (AID 637; in the data active means inhibition above about 30%); details: yeast transport mutant growth, absorbance 615 nm, 18 h; stronger effect = higher value
# [7] = H69AR cells + 2 uM doxorubicin, measured here: viability with 2 uM doxorubicin, stronger effect = lower value
# [8] = H69AR cells, compound alone cytotoxicity
SMILES,viability [1],viability [2],viability [3],differential viability (reversal) ([4]; H69AR cells + 2 uM doxorubicin),"viability [4, 7] [%]","viability [4, 8] [%]",inhibition [5],inhibition [6]
Cc1ccccc1-n1c(SCc2c(C)noc2C)nnc1-c1ccncc1,92% (inactive),87.5% (inactive),87.4% (inactive),8.34% (inactive),79.1,87.4,-3.78% (inactive),-2% (inactive)
COc1cc(NC(=O)CSCc2cnn(-c3ccccc3)c2-n2cccc2)cc(OC)c1,103% (inactive),67.9% (inactive),80.6% (inactive),5.25% (inactive),75.3,80.6,-4.46% (inactive),-4.18% (inactive)
COc1ccc(CN(C2CCCC2)S(=O)(=O)c2ccc(-n3cnnn3)cc2)cc1OC,71% (inactive),80.5% (inactive),81.6% (inactive),-14% (inactive),95.6,81.6,-7.12% (inactive),0.81% (inactive)
CC(C)OC(=O)CCCCCN1C(=O)CSC1=S,108% (inactive),86.7% (inactive),68.2% (inactive),-7.49% (inactive),75.7,68.2,-0.67% (inactive),-6.13% (inactive)
CCC(=O)Nc1ccc(NC(=O)c2ccccn2)cn1,87% (inactive),103% (inactive),98.2% (inactive),13.6% (inactive),84.6,98.2,-5.47% (inactive),-8% (inactive)
O=C(CN1C(=O)c2ccccc2S1(=O)=O)Nc1ccc(S(=O)(=O)N2CCCCCC2)cc1,110% (inactive),81.4% (inactive),103% (inactive),14.2% (inactive),89.3,103,5.48% (inactive),-1.45% (inactive)
COC(=O)CC(C(=O)Nc1cc(C(=O)OC)cc(C(=O)OC)c1)N1CCN(C)CC1 (stereo not drawn),132% (inactive),99.5% (inactive),95.6% (inactive),5.77% (inactive),89.8,95.6,-5.62% (inactive),-7.9% (inactive)
O=C(CSCc1n[nH]c(=O)[nH]1)NCCOc1cccc(Oc2ccccc2)c1,103% (inactive),102% (inactive),104% (inactive),3.55% (inactive),100,104,-1.2% (inactive),2.73% (inactive)
CC1CCN(CCCNC(=O)c2coc3nc4ccccc4nc23)CC1,148% (inactive),90.6% (inactive),92.9% (inactive),-6.4% (inactive),99.3,92.9,-2.73% (inactive),-2.13% (inactive)
CC1(C)S[C@@H]2[C@H](NC(=O)C(C(=O)O)c3ccccc3)C(=O)N2[C@H]1C(=O)O (stereo partly drawn),87% (inactive),73.9% (inactive),107% (inactive),3.92% (inactive),103,107,-1.43% (inactive),-2.67% (inactive)
CCCCOc1ccc(C2C3CN(C(=O)OCC)CC=C3C(C#N)=C(N)C2(C#N)C#N)cc1OC (stereo not drawn),62% (inactive),51.2% (inactive),60.5% (inactive),5.07% (inactive),55.4,60.5,-5.27% (inactive),2.13% (inactive)
COc1ccccc1NC(=O)NCc1ccc2c(c1)OCO2,87% (inactive),101% (inactive),93% (inactive),-1.33% (inactive),94.4,93,-4.13% (inactive),-3.82% (inactive)
C=CCn1c(SCn2nnc3ccccc3c2=O)nnc1-c1ccc(Br)cc1,97% (inactive),94.2% (inactive),89.1% (inactive),7.09% (inactive),82,89.1,43.2% (active),31.6% (active)
COc1ccc(-c2nnn(CC(=O)c3ccc4c(c3)OCCO4)n2)cc1OC,92% (inactive),73.8% (inactive),81.5% (inactive),7.78% (inactive),73.7,81.5,-7.26% (inactive),0% (inactive)
CN(C)c1nc(N(C)C)nc(N(C)C)n1,95% (inactive),106% (inactive),96.8% (inactive),-2.79% (inactive),99.6,96.8,-1.69% (inactive),-2.67% (inactive)
COCCn1nnnc1C(c1cc2ccc(OC)cc2[nH]c1=O)N1CCc2ccccc2C1 (stereo not drawn),89% (inactive),90.4% (inactive),85.6% (inactive),-13.3% (inactive),98.9,85.6,-1.64% (inactive),4.52% (inactive)
COCCCC/C(=N\OCCN)c1ccc(C(F)(F)F)cc1,84% (inactive),55.7% (inactive),104% (inactive),20% (inactive),83.9,104,-0.91% (inactive),-6.83% (inactive)
COc1ccc(NC(=O)Nc2ccccc2C)c(OC)c1,93% (inactive),95.1% (inactive),89% (inactive),20.8% (inactive),68.2,89,-4.8% (inactive),-1.09% (inactive)

SMILES,viability [1],viability [2],viability [3],differential viability (reversal) ([4]; H69AR cells + 2 uM doxorubicin),"viability [4, 7] [%]","viability [4, 8] [%]",inhibition [5],inhibition [6]
Cc1ccc(-n2nc3cc(Cl)c(NC(=O)c4ccco4)cc3n2)cc1,116% (inactive),92.6% (inactive),42.7% (active),-5.97% (inactive),48.7,42.7,-7.53% (inactive),2.7% (inactive)
O=C(CSc1nc2ccccc2o1)N1CCN(C(=O)c2ccco2)CC1,117% (inactive),102% (inactive),94.5% (inactive),1.25% (inactive),93.3,94.5,-6.67% (inactive),-1.45% (inactive)
N#Cc1ccc(CSc2nnc(-c3ccccn3)n2-c2ccccc2)cc1,62% (inactive),93.5% (inactive),95.1% (inactive),6.06% (inactive),89.1,95.1,-7.67% (inactive),-1.09% (inactive)
O=C(CSc1nc(N2CCCCC2)nc(N2CCCCC2)n1)Nc1nccs1,123% (inactive),85.4% (inactive),77.3% (inactive),4.8% (inactive),72.5,77.3,-2.21% (inactive),-7.21% (inactive)
CSCCC(NC(=O)CCN1C(=O)c2ccccc2C1=O)C(=O)O (stereo not drawn),85% (inactive),101% (inactive),98.5% (inactive),13.8% (inactive),84.7,98.5,-3.01% (inactive),6.73% (inactive)
Cc1nn(-c2ccc(F)cc2)c2sc(C(=O)N3CCCCCC3)cc12,93% (inactive),92% (inactive),78.8% (inactive),-14% (inactive),92.8,78.8,-2.7% (inactive),12.2% (inactive)
Cc1ccc(S(=O)(=O)N2CCN(c3nc(C)nc4sc(C)c(C)c34)CC2)cc1,95% (inactive),108% (inactive),99.5% (inactive),-2.76% (inactive),102,99.5,-3.73% (inactive),-0.73% (inactive)
Cc1c(Cl)cccc1NC(=O)CCN1CCCCCC1,116% (inactive),103% (inactive),88.3% (inactive),2.1% (inactive),86.2,88.3,-6.85% (inactive),5.64% (inactive)
COc1ccc2c3c(c(=O)oc2c1OCC(N)=O)CCCC3,117% (inactive),117% (inactive),97.6% (inactive),16.2% (inactive),81.3,97.6,-5.48% (inactive),-2.55% (inactive)
Cc1[nH]nc(N=CC2=C(O)CC(C)(C)CC2=O)c1-c1ccccc1,85% (inactive),100% (inactive),88.6% (inactive),-6.69% (inactive),95.3,88.6,-0.95% (inactive),1.09% (inactive)
Cc1nc2sccn2c(=O)c1CCN1CCC(=C(c2ccc(F)cc2)c2ccc(F)cc2)CC1,111% (inactive),11.5% (active),85.7% (inactive),-2.19% (inactive),87.8,85.7,1.04% (inactive),6.17% (inactive)
O=C(CN1CCSCC1)N1CCc2[nH]c3ccc(Br)cc3c2C1,84% (inactive),69.7% (inactive),88.6% (inactive),7.04% (inactive),81.5,88.6,-4.93% (inactive),2.18% (inactive)
Cc1ccc(-n2ncc3c(=O)n(CC(=O)NCc4ccco4)cnc32)cc1,105% (inactive),76.5% (inactive),81.3% (inactive),-12.3% (inactive),93.6,81.3,1.92% (inactive),1.77% (inactive)
CCc1ccccc1NC(=O)CSC1=C(C#N)C(c2ccc(O)c(OC)c2)C2=C(CCCC2=O)N1 (stereo not drawn),112% (inactive),105% (inactive),47.9% (active),-30.2% (inactive),78.1,47.9,-8.08% (inactive),5.65% (inactive)
O=C(NCc1ccccn1)c1cc(-n2cnnc2)ccc1Cl,86% (inactive),88.6% (inactive),101% (inactive),-1.2% (inactive),102,101,-2.73% (inactive),2.79% (inactive)
CCc1ccccc1OCCCCN1CCCC1,124% (inactive),82% (inactive),89.1% (inactive),10.8% (inactive),78.2,89.1,-5.06% (inactive),-1.97% (inactive)
COc1ccc(CN2C(=O)[C@@H]3C(c4ccc(F)cc4)=NO[C@@H]3C2=O)cc1,91% (inactive),114% (inactive),89.1% (inactive),3.49% (inactive),85.6,89.1,-6.62% (inactive),1.64% (inactive)
N#CC1=C(N)Oc2c(ccc3cccnc23)C1c1cccnc1 (stereo not drawn),111% (inactive),60% (inactive),15.1% (active),-10.9% (inactive),26,15.1,-7.53% (inactive),5% (inactive)
